Results as given in ChEMBL document CHEMBL2176934 (J Med Chem, 2012).
Calls of active or inactive are those of the source. The rule behind the calls is not given here.

Key:
[1] = Inhibition of Cytochrome P450; assay type: ADME
[2] = Inhibition of LPA-induced proliferation of HLF incubated for 1 hr prior to LPA-challenge measured after 48 hrs by BrdU incorporation assay; conditions: Homo sapiens
[3] = target: T1, Lysophosphatidic acid receptor 1 (Homo sapiens, UniProt Q92633); assay: Antagonist activity at LPA1 in human lung fibroblasts assessed as inhibition of LPA-induced contraction after 18 hrs by 3D collagen gel contraction assay; assay type: functional
Method in brief: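 NHLFs (healthy nonsmoking donors, passages 5–9) at 2.5 × 10⁵ cells/well, mixed 1:4 with collagen lattice; gels polymerized 2 h at 37 °C, then basal medium with 0.1% FBS, 0.1% fatty acid-free BSA and vehicle or antagonist added. Gels detached, LPA (18:1) 15 μM added; after 18 h, contraction quantified by gel disc weight.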

[4] = target: T2, Lysophosphatidic acid receptor 3 (Homo sapiens) (UniProt Q9UBY5); assay: Antagonist activity at human recombinant LPA3 expressed in chem-1 cells assessed as inhibition of LPA-induced intracellular calcium mobilization at 30 uM incubated for 30 mins prior to LPA-challenge measured over 100 secs by FLIPR assay; assay type: functional, cell-based
T2 sequence (whole entry): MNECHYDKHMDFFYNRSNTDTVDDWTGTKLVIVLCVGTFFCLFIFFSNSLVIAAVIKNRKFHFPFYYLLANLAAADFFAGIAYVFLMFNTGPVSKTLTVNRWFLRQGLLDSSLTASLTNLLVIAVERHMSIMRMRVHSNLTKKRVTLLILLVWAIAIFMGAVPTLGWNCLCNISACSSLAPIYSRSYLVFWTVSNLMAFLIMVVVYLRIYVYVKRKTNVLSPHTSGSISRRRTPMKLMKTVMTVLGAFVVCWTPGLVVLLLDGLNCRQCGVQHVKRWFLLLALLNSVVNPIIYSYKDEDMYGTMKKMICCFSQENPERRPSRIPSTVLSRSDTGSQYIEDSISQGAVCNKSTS
Method in brief: (§1)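 Calcium-optimized Chem-1 cells stably expressing human LPA1 or LPA3 (parental line with ionomycin as counterscreen), seeded 10,000/well the day before. Calcium-4 dye in HBSS/20 mM HEPES/2.5 mM probenecid loaded 30 min at 37 °C; compound added, 30 min at room temperature in the dark; LPA (18:1) 1 μM final. Peak fluorescence read over 100 s; IC50 from 10-concentration 4-parameter logistic fit, mean of at least three runs.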

[5] = test system: Plasma; assay: Ratio of plasma concentration of AM095 to plasma concentration of compound in C57BL6/J mouse at 100 mg/kg, po dosed 2 hrs prior to LPA-challenge by LC/MS spectrometry; assay type: ADME, organism-based; set-up: dose 100 mg/kg, route oral; conditions: in vivo
Method in brief: (§2)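 Male C57BL6/J mice, 7–9 weeks old, given compound orally 2 h before intravenous LPA 100 μg/mouse (in 0.1% fatty acid-free BSA). Killed 3 min after LPA; EDTA plasma histamine measured by ELISA and plasma drug levels by LC/MS. n = 5–8 mice, mean ± SEM; one-way ANOVA with Dunnett's test versus LPA vehicle control.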

[6] = target: Voltage-gated inwardly rectifying potassium channel KCNH2 (Homo sapiens, UniProt Q12809); assay: Inhibition of human ERG
[7] = test system: Mus musculus; assay: Antifibrosis activity in C57BL6/J mouse assessed as inhibition of LPA-stimulated histamine release at 100 mg/kg, po dosed 2 hrs prior to LPA-challenge by ELISA; assay type: functional, organism-based; set-up: dose 100 mg/kg; method in brief: as §2
[8] = target: T3, Lysophosphatidic acid receptor 3 (Homo sapiens, UniProt Q9UBY5); assay: Antagonist activity at human recombinant LPA3 expressed in chem-1 cells assessed as inhibition of LPA-induced intracellular calcium mobilization incubated for 30 mins prior to LPA-challenge measured over 100 secs by FLIPR assay; assay type: functional, cell-based; method in brief: as §1
T3 sequence (Q9UBY5 whole entry): T2 sequence (whole entry)

[9] = target: T1, Lysophosphatidic acid receptor 1; assay: Antagonist activity at human recombinant LPA1 expressed in chem-1 cells assessed as inhibition of LPA-induced intracellular calcium mobilization at 30 uM incubated for 30 mins prior to LPA-challenge measured over 100 secs by FLIPR assay; assay type: functional, cell-based; method in brief: as §1
[10] = Inhibition of LPA-induced proliferation of HLF at 10 uM incubated for 1 hr prior to LPA-challenge measured after 48 hrs by BrdU incorporation assay; assay type: functional; conditions: Homo sapiens
Method in brief: (§3)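 NHLFs (passages 5–9) seeded on collagen I at 5 × 10³ cells/well overnight in complete medium, then starved 24 h in basal medium with 0.1% FBS and 0.1% fatty acid-free BSA. Stimulated with LPA (18:1) 15 μM in the presence of antagonist; proliferation read as BrdU incorporation with a commercial kit.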

[11] = Inhibition of LPA-induced proliferation of HLF at 1 uM incubated for 1 hr prior to LPA-challenge measured after 48 hrs by BrdU incorporation assay; assay type: functional; conditions: Homo sapiens; method in brief: as §3

T1 sequence (Q92633 whole entry): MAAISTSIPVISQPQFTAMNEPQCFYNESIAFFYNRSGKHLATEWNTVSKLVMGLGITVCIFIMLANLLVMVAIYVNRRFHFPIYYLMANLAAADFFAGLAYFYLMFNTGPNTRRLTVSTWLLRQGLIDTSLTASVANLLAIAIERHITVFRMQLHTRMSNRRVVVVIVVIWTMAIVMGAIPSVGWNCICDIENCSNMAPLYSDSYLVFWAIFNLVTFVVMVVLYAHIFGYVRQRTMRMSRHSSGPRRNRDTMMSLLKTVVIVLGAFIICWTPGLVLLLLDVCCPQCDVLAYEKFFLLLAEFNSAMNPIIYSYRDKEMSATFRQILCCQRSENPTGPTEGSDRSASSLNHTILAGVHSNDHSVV
Sequence of Voltage-gated inwardly rectifying potassium channel KCNH2 (Q12809 whole entry): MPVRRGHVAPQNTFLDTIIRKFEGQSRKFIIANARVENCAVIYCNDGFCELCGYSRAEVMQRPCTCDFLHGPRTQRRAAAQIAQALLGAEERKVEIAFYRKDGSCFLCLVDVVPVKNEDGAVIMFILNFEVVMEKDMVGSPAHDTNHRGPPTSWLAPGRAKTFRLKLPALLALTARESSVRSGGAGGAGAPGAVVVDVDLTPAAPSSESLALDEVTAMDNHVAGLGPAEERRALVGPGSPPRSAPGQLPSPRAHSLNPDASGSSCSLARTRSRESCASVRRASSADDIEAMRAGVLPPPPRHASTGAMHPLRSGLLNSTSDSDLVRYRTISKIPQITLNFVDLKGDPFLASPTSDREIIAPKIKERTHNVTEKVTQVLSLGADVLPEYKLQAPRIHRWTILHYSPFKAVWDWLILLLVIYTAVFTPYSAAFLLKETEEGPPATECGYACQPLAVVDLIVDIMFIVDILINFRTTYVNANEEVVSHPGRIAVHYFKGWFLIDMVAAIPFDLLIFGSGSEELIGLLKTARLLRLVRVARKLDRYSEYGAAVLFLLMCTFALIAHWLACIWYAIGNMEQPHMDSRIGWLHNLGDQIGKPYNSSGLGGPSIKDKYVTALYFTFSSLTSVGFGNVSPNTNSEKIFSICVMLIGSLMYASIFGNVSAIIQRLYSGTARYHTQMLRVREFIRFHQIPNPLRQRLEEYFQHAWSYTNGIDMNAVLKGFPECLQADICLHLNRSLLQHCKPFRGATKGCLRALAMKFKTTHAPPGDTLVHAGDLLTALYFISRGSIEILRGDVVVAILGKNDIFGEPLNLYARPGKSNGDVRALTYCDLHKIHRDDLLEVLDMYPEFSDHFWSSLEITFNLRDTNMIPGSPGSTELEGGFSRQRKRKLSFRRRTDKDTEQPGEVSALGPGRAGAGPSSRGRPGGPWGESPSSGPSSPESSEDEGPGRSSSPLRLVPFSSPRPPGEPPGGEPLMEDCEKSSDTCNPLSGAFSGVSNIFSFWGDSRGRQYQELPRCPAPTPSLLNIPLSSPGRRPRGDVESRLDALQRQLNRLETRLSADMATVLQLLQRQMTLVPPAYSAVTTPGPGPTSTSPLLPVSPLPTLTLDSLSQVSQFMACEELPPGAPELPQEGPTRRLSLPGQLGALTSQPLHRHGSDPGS

Structure (SMILES)	inhibition (INH) [1]	IC50 [2] [nM]	inhibition [3]	inhibition (INH) [6]	inhibition [7]	IC50 [8] [nM]	inhibition [9] [%]	other results
Cc1nnn(-c2ccc(-c3ccc(C4(C(=O)O)CC4)cc3)cc2)c1NC(=O)O[C@H](C)c1ccccc1	Not Active	4	Dose-dependent effect	Not Active	Active			inhibition [4]: 20%; Ratio [5]: > 65
CC(OC(=O)Nc1c(-c2ccc(F)cc2)cnn1C)c1ccccc1Cl (racemic)	Not Active			Not Active		> 30000	> 97	
Cc1csc2c(N[C@@H](C)CN3CCN(S(=O)(=O)c4ccc(Cl)c(Cl)c4)CC3)ncnc12			inactive					inhibition at 10 µM [10]: < 50%
CC(OC(=O)Nc1c(-c2ccccc2)cnn1C)c1ccccc1Cl (racemic)	Not Active			Not Active		> 30000	> 97	
Cc1noc(-c2ccc(-c3ccc(CC(=O)O)cc3)cc2)c1NC(=O)O[C@H](C)c1ccccc1					Active			
C[C@@H](OC(=O)Nc1c(-c2ccccc2F)cnn1C)c1ccccc1Cl	Not Active	810		Not Active			> 97	inhibition at 1 µM [11]: > 50%
